Results from different studies.
Lines come from different studies, so protocols differ.
Target: Calcium/calmodulin-dependent protein kinase type IV (CAMK4, Homo sapiens, UniProt Q16566)
One construct used (Q16566 1-473): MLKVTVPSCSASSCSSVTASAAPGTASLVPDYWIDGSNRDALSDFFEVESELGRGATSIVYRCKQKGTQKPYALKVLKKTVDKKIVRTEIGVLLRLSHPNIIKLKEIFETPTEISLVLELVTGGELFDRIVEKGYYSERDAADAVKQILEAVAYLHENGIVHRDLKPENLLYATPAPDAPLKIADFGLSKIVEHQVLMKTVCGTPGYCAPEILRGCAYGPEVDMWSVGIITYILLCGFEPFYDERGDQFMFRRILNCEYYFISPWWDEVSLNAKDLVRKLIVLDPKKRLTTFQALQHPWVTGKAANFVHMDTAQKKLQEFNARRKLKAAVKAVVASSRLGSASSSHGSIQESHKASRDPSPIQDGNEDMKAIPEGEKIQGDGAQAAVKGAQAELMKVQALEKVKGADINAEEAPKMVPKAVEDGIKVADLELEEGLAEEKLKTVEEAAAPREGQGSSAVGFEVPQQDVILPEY

SMILES	read-out	method	concentration	remaining binding [%]
CNC(=O)Nc1ccc2c(c1)CC[C@@]21OC(=O)N(CC(=O)N(Cc2ccc(F)cc2)[C@@H](C)C(F)(F)F)C1=O	cell-free assay	competition with immobilised ligand	1 µM	75
O=C(Nc1c[nH]nc1C(=O)NC1CCNCC1)c1cc(F)cc(F)c1	binding	competition with immobilised ligand	1 µM	100
C[C@H](c1ccnc(Nc2nc3ccc(-c4cc(N(C)C)ncn4)cc3[nH]2)c1)N1CCN(C(=O)CC(F)(F)F)CC1	cell-free assay	competition with immobilised ligand	0.1 µM	100
C[C@@H]1CCN(c2nccc(-c3cnn4ncccc34)n2)C1	binding		1 µM	100
Cn1nc(C(F)(F)F)cc1-c1cnc(N2CCc3cc(S(=O)(=O)Nc4c(F)cc(Cl)cc4F)cc(N4CCCC4=O)c32)nc1	cell-free assay	competition with immobilised ligand	1 µM	100
c1cncc(-c2cccc(Nc3nccc(NC4CCCCC4)n3)c2)c1	binding	competition with immobilised ligand	10 µM	100
N[C@@H]1CCN(c2nccc(-c3cnn4ncccc34)n2)C1	binding		1 µM	100
Nc1c(C(=O)NCc2ccc(C(=O)NCCCC3CCCCC3)cc2)cnn1-c1ccccc1	cell-free assay	competition with immobilised ligand	0.1 µM	98
C[C@@H](c1ccc(-n2cnc3c(N)ncnc32)cc1)N1CCc2nn(C)c(Cc3ccccc3)c2C1=O	binding	competition with immobilised ligand	0.1 µM	100
CCOC(=O)c1cc2cc(-c3cc(C(=O)NCc4ccc(C(=O)O)cc4)nn3C)ccc2[nH]1	cell-free assay	competition with immobilised ligand	0.1 µM	95
CC1CCCN1c1nccc(-c2cnn3ncccc23)n1 (stereo not shown)	binding		1 µM	100
COc1cnc(Nc2cccc(S(N)(=O)=O)c2)nc1N1CCN(c2ccccc2)C(=O)C1	binding	competition with immobilised ligand	1 µM	100
Cc1cnn2ncc(-c3ccnc(N(C)C)n3)c2c1	binding		1 µM	86
Nc1ncc2c(n1)-c1c([nH]c3ccc(C#CC4CC4)cc13)CCCC2	binding	competition with immobilised ligand	1 µM	100
O=C(c1ccc(Nc2ncc(Cl)c(-c3cc4ccccc4s3)n2)cc1)N1CCC(N2CCCC2)CC1	binding	competition with immobilised ligand	1 µM	100
FC(F)(F)Oc1cccc(-c2cnc3ccc(-c4ccncc4)nn23)c1	cell-free assay	competition with immobilised ligand	5 µM	100
CN(CCCC(F)(F)F)c1nccc(-c2cnn3ncccc23)n1	binding		1 µM	64
O=C(NCCCN1CCOCC1)c1ccc(Nc2nccc(-c3cc4ccccc4s3)n2)cc1	binding	competition with immobilised ligand	1 µM	100
CN(C)c1nccc(-c2cnn3ncccc23)n1	binding		1 µM	100
CNC(=O)Nc1ccc2c(c1)[C@@]1(CC2)OC(=O)N(CC(=O)N(Cc2ccc(F)cc2)[C@@H](C)C(F)(F)F)C1=O	cell-free assay	competition with immobilised ligand	1 µM	85
Cc1cnc(Nc2ccc(C(=O)N3CCC(N4CCCC4)CC3)cc2)nc1-c1cc2ccccc2s1	binding	competition with immobilised ligand	1 µM	100
CNC(=O)[C@@H]1CC[C@@H](n2c(-c3ccc4cnccc4c3)nc3ccc(C(=O)NCc4cccc(C(N)=O)c4)cc32)C1	binding	competition with immobilised ligand	1 µM	100
